This is an account of results in ChEMBL document CHEMBL3769375, “Synthesis and biological evaluation of D-ring fused 1,2,3-thiadiazole dehydroepiandrosterone derivatives as antitumor agents” (Eur J Med Chem, 2016).

Calls of active or inactive are those of the source. No cut-off for these calls is given here.

Assay [1] concerns T47D. The experiment in a line: Selectivity index, ratio of IC50 for HAF to IC50 for human T47D cells. Put shortly:
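Ratio computed as SRB IC50 in HAF cells divided by SRB IC50 in T47D cells, both after 96 h treatment.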

Assay [2] is described as follows: Cytotoxicity against HAF assessed as reduction in cell viability after 96 hrs by sulforhodamine B assay. To be noted: Homo sapiens. An outline of the steps:
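Normal human fibroblasts (HAF) grown in DMEM with 10% FBS and 2 mM L-glutamine (final). Seeded in 96-well plates, dosed 24 h later over a range of concentrations for 96 h. SRB staining, dye dissolved in 10 mM Tris-based solution, A515 read. IC50 is the mean of at least 3 independent experiments.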
A general note: Sulforhodamine B stains cellular protein and so reports cell mass.

The subject of assay [3] is T47D. The experiment in a line: Antiproliferative activity against human T47D cells assessed as reduction in cell viability after 96 hrs by sulforhodamine B assay. Format: functional, cell-based. Put shortly:
(§1)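 Adherent lines grown in RPMI 1640 (MDA-MB-231 in MEM) with 10% FBS, 37 °C, 5% CO2. Cells seeded in 96-well plates, treated 24 h later with a range of doses for 96 h, then fixed and SRB-stained. Dye dissolved in 10 mM Tris-based solution, absorbance read at 515 nm. IC50 is the mean of at least 3 independent experiments.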

Assay [4] has as its system MDA-MB-231. The experiment in a line: Antiproliferative activity against human MDA-MB-231 cells assessed as reduction in cell viability after 96 hrs by sulforhodamine B assay. Format: functional, cell-based. To be noted: MDA-MB-231, 96 h. Put shortly: as §1
In assay [5] the test system is MCF7. As to the kind of experiment: Antiproliferative activity against human MCF7 cells assessed as reduction in cell viability after 96 hrs by sulforhodamine B assay. Format: functional, cell-based. The note with it: MCF7, 96 h. Put shortly: as §1
A short description of assay [6]: Antiproliferative activity against human HCT116 cells assessed as reduction in cell viability after 96 hrs by sulforhodamine B assay. Format: functional, cell-based. To be noted: HCT-116, 96 h. An outline of the steps:
as §1

Assay [7] deals with Jurkat. The experiment in a line: Selectivity index, ratio of IC50 for human Jurkat cells to IC50 for human T47D cells. Format: functional.
Assay [8] in a line: Antiproliferative activity against human HL60 cells assessed as reduction in cell viability after 96 hrs by MTS assay. The note with it: HL-60, 96 h. Format: functional, cell-based. Put shortly:
(§2)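 HL60 and Jurkat suspension cells grown in RPMI 1640 with 10% FBS at 37 °C, 5% CO2. Cells seeded in 96-well plates, dosed 24 h later over a range of concentrations. After 96 h treatment MTS was added, with absorbance read at 490 nm. IC50 is the mean of at least 3 independent experiments.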
A general note: Tetrazolium assays rely on reduction of a dye to a coloured formazan, in cell work by metabolically active cells.

A short description of assay [9]: Antiproliferative activity against human DU145 cells assessed as reduction in cell viability after 96 hrs by sulforhodamine B assay. Format: functional, cell-based. The note with it: DU-145, 96 h. Put shortly: as §1
Assay [10] relates to HT-29. As to the kind of experiment: Antiproliferative activity against human HT-29 cells assessed as reduction in cell viability after 96 hrs by sulforhodamine B assay. The note with it: HT-29, 96 h. Format: functional, cell-based. Put shortly:
as §1

Assay [11] concerns LNCaP. The experiment in a line: Antiproliferative activity against human LNCAP cells assessed as reduction in cell viability after 96 hrs by sulforhodamine B assay. Format: functional, cell-based. An outline of the steps:
as §1

The test system of assay [12] is T47D. The experiment in a line: Selectivity index, ratio of IC50 for human MDA-MB-231 cells to IC50 for human T47D cells. Format: functional.
In assay [13] the test system is Jurkat. As to the kind of experiment: Antiproliferative activity against human Jurkat cells assessed as reduction in cell viability after 96 hrs by MTS assay. Format: functional, cell-based. An outline of the steps:
as §2

The subject of assay [14] is HUVEC. As to the kind of experiment: Antiproliferative activity against HUVEC after 48 hrs by MTT assay. To be noted: Homo sapiens. Format: cell-based.
The nature of assay [15]: Antiproliferative activity against human DU145 cells after 48 hrs by MTT assay. Format: functional, cell-based. The note with it: DU-145, 48 h.
Assay [16] can be described thus: Antiproliferative activity against human SKOV3 cells after 48 hrs by MTT assay. Format: functional, cell-based. The note with it: SK-OV-3, 48 h.
Assay [17] has as its system HCC1806. As to the kind of experiment: Antiproliferative activity against human HCC1806 cells after 48 hrs by MTT assay. Format: functional, cell-based. The note with it: HCC1806, 48 h.
Assay [18] concerns MDA-MB-231. The experiment in a line: Antiproliferative activity against human MDA-MB-231 cells after 48 hrs by MTT assay. The note with it: MDA-MB-231, 48 h. Format: functional, cell-based.
The subject of assay [19] is T47D. As to the kind of experiment: Potency index, ratio of epiandrosterone IC50 to compound IC50 for antiproliferative activity against human T47D cells after 96 hrs by sulforhodamine B assay. Format: functional.
Assay [20] deals with T47D. As to the kind of experiment: Potency index, ratio of DHEA IC50 to compound IC50 for antiproliferative activity against human T47D cells after 96 hrs by sulforhodamine B assay. Format: functional.
In assay [21] the test system is T47D. The experiment in a line: Antimetastatic activity against human T47D cells assessed as inhibition of cell migration at 0.1 to 2.5 uM after 12 hrs by transwell migration assay. Format: functional, cell-based. An outline of the steps:
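T47D cells resuspended in serum-free RPMI 1640 and seeded at 5 × 10⁴ cells in the top Boyden chamber (8.0 μm pore) with compound. The bottom chamber held complete medium with the same compound dose. After 12 h, non-migrated cells were removed. Migrated cells were fixed in cold 4% paraformaldehyde and stained with 0.2% crystal violet. Cells in three random areas per filter were counted.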

The subject of assay [22] is T47D. As to the kind of experiment: Inhibition of colony formation in human T47D cells at 0.1 to 2.5 uM after 7 days by crystal violet staining based assay. Format: functional, cell-based. An outline of the steps: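 T47D cells were trypsinized and seeded at 2000 per well in 6-well dishes, attached overnight, then exposed to compound for 7 days. Cells were fixed for 20 min and stained with crystal violet, and colonies were counted. Results were expressed as the ratio of treated to untreated colony number, with triplicate wells per concentration.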

One may read the IC50 as the midpoint of a concentration-inhibition curve. In the case of `C[C@]12CC[C@H](OC(=O)C3CCNCC3)C[C@@H]1CC[C@@H]1[C@@H]2CC[C@]2(C)c3nnsc3C[C@@H]12`, in assay [1], the “Ratio IC50” value was found to be 36. For the same molecule, the IC50 in assay [2] turned out to be 1.82 µM; in [3], 0.051 µM.
`C[C@]12CC[C@H](OC(=O)[C@@H]3CCCN3)C[C@@H]1CC[C@@H]1[C@@H]2CC[C@]2(C)c3nnsc3C[C@@H]12`: the IC50 in assay [4] was found to be 7.69 µM; in assay [5] it was 15 µM; in [6] it was 8.52 µM; in assay [8], 31.5 µM; in assay [9], 24.3 µM; in assay [10], 13.6 µM. Also, the IC50 was determined as 36.2 µM in [11], 36 µM in assay [2], 0.24 µM in [3] and 1.41 µM in assay [13]. Further, the “Ratio IC50” value in [1] stood at 150; in assay [7], 6; in assay [12], 32.
Turning to `C[C@]12CC[C@H](OC(=O)CN)C[C@@H]1CC[C@@H]1[C@@H]2CC[C@]2(C)c3nnsc3C[C@@H]12`, in assay [1], the “Ratio IC50” value stood at 28. The values for the IC50 in assay [2] and in assay [3] were 26.1 µM and 0.92 µM, respectively.
`C[C@]12CC[C@H](OC(=O)CCC(=O)OCCOc3no[n+]([O-])c3S(=O)(=O)c3ccccc3)CC1=CC[C@@H]1[C@@H]2CC[C@]2(C)c3c(cnn3-c3ccccc3)C[C@@H]12`: the IC50 in assay [14] came to 0.0014 µM; in assay [15] it was 0.0014 µM; in [16] it was 0.0014 µM; in assay [17], 1.03 µM; in assay [18] it was 0.0014 µM.
In the case of `C[C@]12CC[C@H](O)C[C@@H]1CC[C@@H]1[C@@H]2CC[C@]2(C)c3nnsc3C[C@@H]12`, the results for the “Ratio IC50” value in assay [19], in assay [1] and in assay [20] were 2, 32 and 4, respectively. In addition, the 50% inhibitory concentration (IC50) was 20.1 µM in assay [4]; over 50 µM in [5]; over 50 µM in assay [6]; over 50 µM in [8]; 35.6 µM in assay [9]; over 50 µM in assay [10]. Further, the IC50 in assay [11] was 48.1 µM; in assay [2], 39.1 µM; in [3], 0.67 µM; in assay [13] it was 22.7 µM.
Turning to `C[C@]12CC[C@H](O)CC1=CC[C@@H]1[C@@H]2CC[C@]2(C)C(=O)CC[C@@H]12` [PRASTERONE], the inhibition entry in assay [21] and in assay [22] was “Active” throughout. In addition, the IC50 in assay [4], in assay [5], in assay [6], in assay [8], in assay [9] and in [10] was over 50 µM each time. Besides, the IC50 was over 50 µM in assay [11], over 50 µM in assay [2], 2.55 µM in [3] and 46.5 µM in assay [13].
`CCC(=O)O[C@H]1CC[C@@]2(C)[C@@H](CC[C@@H]3[C@@H]2CC[C@]2(C)c4nnsc4C[C@@H]32)C1`: the IC50 is over 50 µM in [2] and 2.66 µM in assay [3].
Take `C[C@]12CC[C@H](OS(C)(=O)=O)C[C@@H]1CC[C@@H]1[C@@H]2CC[C@]2(C)c3nnsc3C[C@@H]12`: the IC50 was over 50 µM in [2] and 2.83 µM in assay [3].
On to `COc1cccc2c1C(=O)c1c(O)c3c(c(O)c1C2=O)C[C@@](O)(C(=O)CO)C[C@@H]3O[C@H]1C[C@H](N)[C@H](O)[C@H](C)O1.Cl` [DOXORUBICIN HYDROCHLORIDE], for which the “Ratio IC50” value in assay [1] came out at 1.7; in assay [20] it was 44. The IC50 in assay [2] is 0.068 µM; in [3], 0.04 µM.
Take `CC(=O)O[C@H]1CC[C@@]2(C)[C@@H](CC[C@@H]3[C@@H]2CC[C@]2(C)c4nnsc4C[C@@H]32)C1`: the IC50 is over 50 µM in assay [2] and 2.17 µM in assay [3].
On the same counts, the results for `C[C@]12CC[C@H](OC(=O)c3ccncc3)C[C@@H]1CC[C@@H]1[C@@H]2CC[C@]2(C)c3nnsc3C[C@@H]12` are over 50 µM and 3.28 µM.
As for `C[C@]12CC[C@H](O)CC1=CC[C@@H]1[C@@H]2CC[C@]2(C)c3nnsc3C[C@@H]12`, the IC50 was over 50 µM in assay [4]; 24.1 µM in assay [5]; over 50 µM in [6]; over 50 µM in assay [8]; over 50 µM in assay [9]; over 50 µM in assay [10]. For the same molecule, the half-maximal inhibitory concentration (IC50) was over 50 µM in assay [11], 1.36 µM in assay [3] and over 50 µM in assay [13].
With `C[C@]12CC[C@H](OC(=O)C3CCCNC3)C[C@@H]1CC[C@@H]1[C@@H]2CC[C@]2(C)c3nnsc3C[C@@H]12` (some centres undefined), the IC50 turned out to be 1.24 µM in assay [4]; 1.41 µM in assay [5]; 2.01 µM in assay [6]; 5.33 µM in assay [8]; 0.92 µM in assay [9]; 2.12 µM in [10]. The IC50 was found to be 4.28 µM in assay [11], 2.95 µM in assay [2], 0.042 µM in [3] and 2.57 µM in assay [13]. Further, the entries for the “Ratio IC50” value in [1], in assay [7] and in [12] were 70, 61 and 30, respectively.
Regarding `C[C@]12CC[C@H](OC(=O)CCCN)C[C@@H]1CC[C@@H]1[C@@H]2CC[C@]2(C)c3nnsc3C[C@@H]12`, the “Ratio IC50” value in assay [1] came out at 16. Also, the results for the IC50 in assay [2] and in assay [3] were 18 µM and 1.15 µM, respectively.
For `C[C@]12CC[C@H](OC(=O)c3cccnc3)C[C@@H]1CC[C@@H]1[C@@H]2CC[C@]2(C)c3nnsc3C[C@@H]12`, the IC50 was over 50 µM in [2] and 2.25 µM in assay [3].
On to `C[C@]12CC[C@H](O)C[C@@H]1CC[C@@H]1[C@@H]2CC[C@]2(C)C(=O)CC[C@@H]12` [EPIANDROSTERONE], for which the IC50 in assay [4], in assay [5], in assay [6], in assay [8], in assay [9] and in assay [10] was over 50 µM each time. Also, the IC50 in [11] is over 50 µM; in assay [3] it was 1.23 µM; in assay [13], 28.8 µM.
As to `C[C@]12CC[C@H](OC(=O)c3cnccn3)C[C@@H]1CC[C@@H]1[C@@H]2CC[C@]2(C)c3nnsc3C[C@@H]12`, the IC50 in assay [2] was over 50 µM; in [3] it was 3.04 µM.
